From ChEMBL document CHEMBL3102766, “Thiodiketopiperazines from the marine-derived fungus Phoma sp. OUCMDZ-1847” (J Nat Prod, 2014)
Calls of active or inactive are those of the source. No cut-off for these calls is given here.

Tests used:
Assay type in all cases: functional, cell-based
HCT-116 = assay: Cytotoxicity against human HCT116 cells after 72 hrs by MTT assay; conditions: for IC50: HCT-116, 72 h
K562 = assay: Cytotoxicity against human K562 cells after 72 hrs by MTT assay; conditions: for IC50: K562, 72 h
MGC-803 = assay: Cytotoxicity against human MGC803 cells after 24 hrs by SRB assay; conditions: for IC50: MGC-803, 24 h
In short: (§1)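 Cytotoxicity against the tumor cell lines was read out by the SRB method, with adriamycin run as the positive control.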

A549 = assay: Cytotoxicity against human A549 cells after 24 hrs by SRB assay; conditions: for IC50: A549, 24 h; in short: as §1
HL-60 = assay: Cytotoxicity against human HL60 cells after 72 hrs by MTT assay; conditions: for IC50: HL-60, 72 h

Structure (SMILES): O=C1C[C@@H]2SS[C@@]34C[C@@H]1[C@@H]([C@H]2O)N3C(=O)[C@@]12C[C@H]3C(=O)C[C@H](SS1)[C@H](O)[C@H]3N2C4=O
- Activity (HCT-116): inactive
- Activity (K562): inactive
- Activity (MGC-803): inactive
- Activity (A549): inactive
- Activity (HL-60): inactive

Structure (SMILES): O=C1C=C[C@H](O)[C@@H]2[C@@H]1C[C@@]13SS[C@]4(C[C@H]5C(=O)C=C[C@H](O)[C@H]5N4C1=O)C(=O)N23
- IC50 (HCT-116): > 10 µM
- IC50 (K562): 4.6 µM
- IC50 (MGC-803): 5.2 µM
- IC50 (A549): > 10 µM
- IC50 (HL-60): 1.6 µM

Structure (SMILES): CS[C@@]12CC3=CC=C[C@H](O)[C@H]3N1C(=O)/C(=C/c1ccccc1)NC2=O
- Activity (HCT-116): inactive
- Activity (K562): inactive
- Activity (MGC-803): inactive
- Activity (A549): inactive
- Activity (HL-60): inactive

Structure (SMILES): CS[C@@]12C[C@@H]3C(=O)C=C[C@H](O)[C@H]3N1C(=O)[C@]1(SC)C[C@@H]3C(=O)C=C[C@H](O)[C@H]3N1C2=O
- IC50 (HCT-116): 4 µM
- IC50 (K562): > 10 µM
- IC50 (MGC-803): 4.2 µM
- IC50 (A549): > 10 µM
- IC50 (HL-60): 3.5 µM

Structure (SMILES): CS[C@@]1(Cc2ccccc2)NC(=O)[C@]2(SC)CC3=CC=C[C@H](O)[C@H]3N2C1=O
- IC50 (HCT-116): > 10 µM
- IC50 (K562): > 10 µM
- IC50 (MGC-803): 8.5 µM
- IC50 (A549): > 10 µM
- IC50 (HL-60): > 10 µM

Structure (SMILES): O=C1C[C@H](O)[C@H](O)[C@@H]2[C@H]1C[C@@]13SS[C@]4(C[C@H]5C(=O)C[C@H](O)[C@H](O)[C@H]5N4C1=O)C(=O)N23
- Activity (HCT-116): inactive
- Activity (K562): inactive
- Activity (MGC-803): inactive
- Activity (A549): inactive
- Activity (HL-60): inactive

Structure (SMILES): O=C1C[C@@H]2S[C@@]34C[C@@H]1[C@@H]([C@H]2O)N3C(=O)[C@@]12C[C@H]3C(=O)C[C@H](S1)[C@H](O)[C@H]3N2C4=O
- Activity (HCT-116): inactive
- Activity (K562): inactive
- Activity (MGC-803): inactive
- Activity (A549): inactive
- Activity (HL-60): inactive

Structure (SMILES): O=C1C[C@H]2S[C@@]34C[C@@H]1[C@@H]([C@H]2O)N3C(=O)[C@@]12C[C@H]3C(=O)[C@@H](S1)[C@H](O)[C@H](O)[C@H]3N2C4=O
- Activity (HCT-116): inactive
- Activity (K562): inactive
- Activity (MGC-803): inactive
- Activity (A549): inactive
- Activity (HL-60): inactive

Structure (SMILES): O=C1C[C@H]2SS[C@@]34C[C@@H]1[C@@H]([C@H]2O)N3C(=O)[C@@]12C[C@H]3C(=O)C[C@@H](S1)[C@H](O)[C@H]3N2C4=O
- Activity (HCT-116): inactive
- Activity (K562): inactive
- Activity (MGC-803): inactive
- Activity (A549): inactive
- Activity (HL-60): inactive

Structure (SMILES): O=C1C=C[C@H](O)[C@@H]2[C@@H]1C[C@@]13SS[C@]4(C[C@@H]5C(=O)C=C[C@H](O)[C@H]5N4C1=O)C(=O)N23 [EPICORAZINE A]
- IC50 (HCT-116): 0.33 µM
- IC50 (K562): 1.5 µM
- IC50 (MGC-803): 2.7 µM
- IC50 (A549): 2.3 µM
- IC50 (HL-60): 0.05 µM

Structure (SMILES): COc1cccc2c1C(=O)c1c(O)c3c(c(O)c1C2=O)C[C@@](O)(C(=O)CO)C[C@@H]3O[C@H]1C[C@H](N)[C@H](O)[C@H](C)O1 [DOXORUBICIN]
- IC50 (MGC-803): 0.17 µM
- IC50 (A549): 0.16 µM

Structure (SMILES): O=C1N2[C@H]3[C@H](C[C@]24SS[C@]12C[C@H]1[C@@H]([C@@H](O)CC[C@@H]1O)N2C4=O)[C@@H](O)CC[C@@H]3O
- Activity (HCT-116): inactive
- Activity (K562): inactive
- Activity (MGC-803): inactive
- Activity (A549): inactive
- Activity (HL-60): inactive

Structure (SMILES): O=C1C=C[C@H](O)[C@@H]2[C@@H]1C[C@@]13SS[C@]4(C[C@H]5C(=O)C[C@H](O)[C@H](O)[C@H]5N4C1=O)C(=O)N23
- IC50 (HCT-116): 7.1 µM
- IC50 (K562): > 10 µM
- IC50 (MGC-803): 3.4 µM
- IC50 (A549): > 10 µM
- IC50 (HL-60): 3.5 µM

Structure (SMILES): O=C1C[C@@H]2SS[C@@]34C[C@@H]1[C@@H]([C@H]2O)N3C(=O)[C@@]12C[C@H]3C(=O)[C@H](S1)[C@H](O)[C@H](O)[C@H]3N2C4=O
- Activity (HCT-116): inactive
- Activity (K562): inactive
- Activity (MGC-803): inactive
- Activity (A549): inactive
- Activity (HL-60): inactive
